Results published in ChEMBL document CHEMBL1123727, “Synthesis of 6-substituted beta-carbolines that behave as benzodiazepine receptor antagonists or inverse agonists” (J Med Chem, 1987).
Activity calls are given as the source filed them. No cut-off for these calls is given here.

Columns and labels:
Mus musculus [1] = experiment: Dose required to antagonize Diazepam (2.5 mg/kg) anticonvulsant effects in mice treated with pentylenetetrazole (80 mg/kg); type: functional
Procedure, shortened: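 Adult male mice (20–25 g) given diazepam 2.5 mg/kg ip in 10% diluted emulphor–90% saline. Drug or vehicle given ip 5 min later, then PTZ 80 mg/kg ip (CD100) after another 5 min. Two independent raters scored clonic-tonic convulsions; animals counted protected if seizure-free for 15 min. ED50 = dose antagonizing diazepam's anticonvulsant effect in 50% of mice.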

[2] = target: GABA-A receptor; anion channel; experiment: In vitro displacement of [3H]diazepam from GABA-A benzodiazepine receptor in rat cerebral cortex; type: tissue-based
Procedure, shortened: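 Cortex from adult male Sprague–Dawley rats homogenized in 50 mM Tris-HCl pH 7.4, homogenization–centrifugation repeated three times in total. Membranes incubated with graded compound concentrations and [3H]diazepam (final 2 nM) for 90 min at 4 °C. Bound ligand collected by rapid GF/B filtration and counted by liquid scintillation. Nonspecific binding defined with 5 μM flunitrazepam.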

Mus musculus [3] = experiment: Dose required to induce convulsions in mice treated with subconvulsant pentylenetetrazole (40 mg/kg); type: functional
Procedure, shortened: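 Adult male mice (20–25 g) given drug ip (suspended in 10% diluted emulphor–90% saline, HCl salts), then challenged 5 min later with subconvulsant PTZ (40 mg/kg ip). Two independent raters observed clonic-tonic convulsions. ED50 = dose inducing convulsions in 50% of mice. Highest dose tested 40 mg/kg.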

Mus musculus [4] = experiment: Dose required to antagonize Diazepam (2.5 mg/kg) anticonvulsant effects in mice treated with pentylenetetrazole (80 mg/kg) (inactive); type: functional, organism-based
[5] = In vitro displacement of [3H]-diazepam from GABA-A benzodiazepine receptor in rat cerebral cortex; type: tissue-based
Procedure, shortened: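 Cortex from adult male Sprague–Dawley rats homogenized in 50 mM Tris-HCl pH 7.4, washed three times and resuspended. Incubated with varying test concentrations and [3H]diazepam (2 nM final) for 90 min at 4 °C. Ended by GF/B filtration, radioactivity counted by scintillation. Nonspecific binding defined with 5 μM flunitrazepam. IC50 reported.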

Mus musculus [6] = experiment: Dose required to induce convulsions in mice treated with subconvulsant pentylenetetrazole (40 mg/kg) (inactive); type: functional, organism-based

IC50 [2]	Compound	also measured
106 nM	c1ccc(CNc2ccc3[nH]c4cnccc4c3c2)cc1	ED50 (Mus musculus [1]): 38 mg/kg; ED50 (Mus musculus [3]): 28 mg/kg
58 nM	CC(=O)c1cc2c3ccccc3nc-2c[nH]1	
> 5000 nM	c1ccc(CNc2ccc3[nH]c4ccccc4c3c2)cc1	
76 nM	OCc1cc2c3cc(NCc4ccccc4)ccc3nc-2c[nH]1	ED50 (Mus musculus [3]): 40 mg/kg; ED50 (Mus musculus [4]): inactive
1470 nM	OCc1cc2c3ccccc3nc-2c[nH]1	
	c1ccc2c(c1)[nH]c1cnccc12 [NORHARMANE]	IC50 [5]: 1620 nM
50 nM	O=C(OC1CCCC1)c1cc2c3ccccc3nc-2c[nH]1	
1300 nM	Nc1ccc2[nH]c3cnccc3c2c1	

Compound	IC50 [2]	also measured
COC(=O)c1cc2c(cn1)[nH]c1ccc(NCc3ccccc3)cc12	10 nM	ED50 (Mus musculus [6]): inactive; ED50 (Mus musculus [1]): 15.5 mg/kg
